Test results: ChEMBL document CHEMBL4673243, “Discovery of 9-Cyclopropylethynyl-2-((S)-1-[1,4]dioxan-2-ylmethoxy)-6,7-dihydropyrimido[6,1-a]isoquinolin-4-one (GLPG1205), a Unique GPR84 Negative Allosteric Modulator Undergoing Evaluation in a Phase II Clinical Trial” (J Med Chem, 2020); call rule not given here
Converted amounts (≈) assume the structure as drawn.

Experiments:
[1] = biological target: 3',5'-cyclic-AMP phosphodiesterase 4A (Homo sapiens, UniProt P27815); experiment: Inhibition of recombinant human PDE4A overexpressed in HEK293 cells assessed as reduction in cAMP hydrolysis by HTRF based immunoassay; format: cell-based
Procedure, shortened: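 Human PDE4A from lysate of HEK293 cells overexpressing the enzyme hydrolyses cAMP; remaining cAMP measured by HTRF competitive immunoassay (d2-labelled cAMP vs cryptate anti-cAMP antibody), signal inversely proportional to cAMP; IC50 determined.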

physchem = details: aqueous solution with 2% DMSO, pH 7.4
in vitro [2] = details: mouse, liver microsomes
[3] = Inhibition of embelin-induced migration of human neutrophils preincubated for 30 mins followed by embelin addition and measured after 1 hr by ATPlite luminescence assay; details: Neutrophil
in vivo [4] = details: male, Sprague-Dawley, rat, po, 5 mg/kg
in vivo [5] = details: male, Sprague-Dawley, rat, po, 5 mg/kg; remark: listed apart in the source
in vivo [6] = details: male, Sprague-Dawley, rat, po, 5 mg/kg; remark: listed apart in the source
in vitro [7] = details: human, liver microsomes
in vitro [8] = details: rat, liver microsomes
[9] = Plasma protein binding in mouse at 5 uM measured after 4 hrs by LC-MS/MS analysis
[10] = Plasma protein binding in rat at 5 uM measured after 4 hrs by LC-MS/MS analysis
[11] = Plasma protein binding in human at 5 uM measured after 4 hrs by LC-MS/MS analysis
in vitro [12] = details: mouse, cryopreserved hepatocytes
in vitro [13] = details: human, cryopreserved hepatocytes

3',5'-cyclic-AMP phosphodiesterase 4A, sequence (P27815 whole entry): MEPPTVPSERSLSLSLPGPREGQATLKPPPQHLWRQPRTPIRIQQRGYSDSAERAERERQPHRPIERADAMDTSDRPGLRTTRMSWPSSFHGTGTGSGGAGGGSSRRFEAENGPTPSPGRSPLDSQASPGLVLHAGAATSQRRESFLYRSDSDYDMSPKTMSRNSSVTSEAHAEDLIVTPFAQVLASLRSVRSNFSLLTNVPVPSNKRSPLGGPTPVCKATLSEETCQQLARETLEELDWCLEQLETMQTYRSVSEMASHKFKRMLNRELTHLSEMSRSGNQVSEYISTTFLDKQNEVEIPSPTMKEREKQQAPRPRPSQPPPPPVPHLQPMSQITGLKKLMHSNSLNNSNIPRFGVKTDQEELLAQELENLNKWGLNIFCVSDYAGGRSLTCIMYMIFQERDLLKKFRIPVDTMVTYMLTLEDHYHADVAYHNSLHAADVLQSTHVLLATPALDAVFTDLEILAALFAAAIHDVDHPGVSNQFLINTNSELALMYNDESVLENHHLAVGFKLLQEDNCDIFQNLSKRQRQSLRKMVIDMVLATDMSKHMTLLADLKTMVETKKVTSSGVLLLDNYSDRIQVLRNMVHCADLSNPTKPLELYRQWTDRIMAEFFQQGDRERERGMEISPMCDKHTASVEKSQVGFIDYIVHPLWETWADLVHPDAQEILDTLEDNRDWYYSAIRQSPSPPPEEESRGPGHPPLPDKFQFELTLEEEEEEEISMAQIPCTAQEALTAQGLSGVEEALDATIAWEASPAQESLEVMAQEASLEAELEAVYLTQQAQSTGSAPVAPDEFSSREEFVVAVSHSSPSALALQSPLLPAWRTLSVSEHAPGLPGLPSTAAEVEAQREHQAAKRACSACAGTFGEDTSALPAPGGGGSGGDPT

| Compound | IC50 ([1]; read-out: IC50) | solubility (physchem) | CLint scaled at 0.5 h, 1 µM (in vitro [2]) | CLint scaled at 0.5 h, 1 µM (in vitro [7]) | further results |
| --- | --- | --- | --- | --- | --- |
| COc1cc2c(cc1OC)-c1cc(OCCOc3ccccn3)nc(=O)n1CC2 | 586 nM | 18 µg/mL (≈ 45.5 µM) | – | – | – |
| COc1cc2c(cc1OC)-c1cc(OCC3CCCO3)nc(=O)n1CC2 (stereo not given) | 2170 nM | 72 µg/mL (≈ 201 µM) | 175 mL/min/kg | – | – |
| COc1ccc2c(c1)CCn1c-2cc(OCc2ccccc2F)nc1=O | > 10000 nM | – | 1490 mL/min/kg | – | – |
| CCCCCCOc1cc2n(c(=O)n1)CCc1cc(OC)c(OC)cc1-2 | – | 3 µg/mL (≈ 8.37 µM) | – | – | – |
| COc1ccc2c(c1)CCn1c-2cc(OCC2COc3ccccc3O2)nc1=O (stereo not given) | – | – | 532 mL/min/kg | 76.7 mL/min/kg | fraction unbound at 4 h, 5 µM [9]: 0.01; fraction unbound at 4 h, 5 µM [10]: 0.004; fraction unbound at 4 h, 5 µM [11]: 0.002; CLint scaled at 1 µM (in vitro [12]): 375 mL/min/kg; CLint scaled at 1 µM (in vitro [13]): 90 mL/min/kg; CLint scaled at 0.5 h, 1 µM (in vitro [8]): 615 mL/min/kg |
| COc1cc2c(cc1OC)-c1cc(OCc3ncccc3F)nc(=O)n1CC2 | 1090 nM | – | – | – | – |
| COc1cc2c(cc1OC)-c1cc(OCc3ccccc3F)nc(=O)n1CC2 | 372 nM | 26 µg/mL (≈ 68 µM) | 670 mL/min/kg | – | – |

More lines, main results first:

| IC50 ([1]; read-out: IC50) | solubility (physchem) | CLint scaled at 0.5 h, 1 µM (in vitro [2]) | CLint scaled at 0.5 h, 1 µM (in vitro [7]) | Compound | further results |
| --- | --- | --- | --- | --- | --- |
| – | – | 162 mL/min/kg | 36.7 mL/min/kg | O=c1nc(OCC2COCCO2)cc2n1CCc1cc(C#CC3CC3)ccc1-2 (racemic) | IC50 ([1]; hek293): Not Active; IC50 [3]: 17 nM; Tmax (in vivo [4]): 1.7 h; AUC(0-inf) at 24 h (in vivo [5]): 10200 ng·h/mL; Cmax at 1.7 h (in vivo [6]): 2420 ng/mL; CLint scaled at 0.5 h, 1 µM (in vitro [8]): 23.3 mL/min/kg |
| > 10000 nM | – | – | – | O=c1nc(OCc2ccccc2F)cc2n1CCc1ccccc1-2 | – |
| > 10000 nM | – | 1970 mL/min/kg | – | COc1ccc2c(c1)-c1cc(OCc3ccccc3F)nc(=O)n1CC2 | – |
| – | – | 517 mL/min/kg | 25 mL/min/kg | O=c1nc(OCC2COCCO2)cc2n1CCc1cc(CCc3ccccn3)ccc1-2 (stereo not given) | – |
| – | – | 433 mL/min/kg | 88.3 mL/min/kg | CN(CC#Cc1ccc2c(c1)CCn1c-2cc(OCC2COCCO2)nc1=O)Cc1ccccc1 (stereo not given) | – |
